In PMC7114445 (Virus Research, 2015):

Experiments:
Test in all cases: Plaque inhibition test in fcwf-4 cells
[1] = tested on: type I FIPV strain KU-2; type: cell-based, feline infectious peritonitis virus; conditions: for Plaque reduction by serial dilutions of peptides: peptide 160, 80 and 40 μM, triplicate
Procedure, shortened: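 Strain KU-2 plaque assay in fcwf-4 cells. Peptide from a 10 mM DMSO stock was diluted to 100 μM, or to 160, 80 and 40 μM, in medium with 2% FCS and 25 μg/mL DEAE-dextran, with 30 min RT pretreatment; 1% DMSO was the solvent control. Without washing, 10 μL of 8000 pfu/mL virus added, 30 min at 37 °C. Wash, carboxymethyl cellulose overlay, 2 days at 37 °C, crystal violet. % plaque inhibition against virus-alone wells.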

[2] = tested on: type I FIPV strain UCD-1; type: cell-based, feline infectious peritonitis virus; conditions: peptide 100 μM
Procedure, shortened: (§1)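 Peptide (10 mM DMSO stock) diluted to 100 μM in medium with 2% FCS and 25 μg/mL DEAE-dextran, then applied to fcwf-4 cells for 30 min at RT. Same-fold DMSO (1%) served as solvent control. Without washing, 10 μL of 8000 pfu/mL virus added for 30 min at 37 °C. Cells washed, overlaid with 2% FCS/1.5% carboxymethyl cellulose for 2 days at 37 °C, formalin-fixed and crystal violet-stained. % plaque inhibition calculated against virus-alone wells.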

[3] = tested on: FCV strain F4; type: cell-based, feline calicivirus; conditions: peptide 100 μM, fcwf-4 cells 30 min RT, triplicate
Procedure, shortened: as §1

[4] = tested on: type II FIPV strain 79-1146; type: cell-based, feline infectious peritonitis virus; conditions: peptide 100 μM
Procedure, shortened: as §1

[5] = tested on: FHV strain C7301; type: cell-based, feline herpesvirus; conditions: peptide 100 μM, fcwf-4 cells 30 min RT, triplicate
Procedure, shortened: as §1

[6] = tested on: type I FIPV strain Black; type: cell-based, feline infectious peritonitis virus; conditions: peptide 100 μM
Procedure, shortened: as §1

[7] = fcwf-4 cells 30 min RT, vs 1% DMSO, triplicate

Sequence: LFYKYTSLQGLYTYSNLVEL [I-S1-22]
- Plaque reduction by serial dilutions of peptides [1]: dose-dependent

Sequence: YTDVMVDVNGTAITRLFYCD [I-S1-10]
- Plaque reduction by serial dilutions of peptides [1]: dose-dependent

Sequence: VNFSISSVEEYGFWTIAYTN [I-S1-8]
- Plaque reduction by serial dilutions of peptides [1]: dose-dependent

Sequence: YHWMNVTLHVVLNDTEKKYD [I-S1-16]
- Plaque inhibition, type I FIPV strain UCD-1 ([2]; fcwf-4 cells): ≥ 50%
- Inhibition of infection by type I FIPV strain UCD-1 [2, 7]: significantly inhibited
- Inhibitory effect on infection by FCV strain F4 [3]: no inhibitory effects
- Plaque inhibition, type II FIPV strain 79-1146 ([4]; fcwf-4 cells): less than 50%
- Inhibition of infection by type II FIPV strain 79-1146 [4, 7]: significantly inhibited
- Plaque inhibition, type I FIPV strain KU-2 ([1]; peptide 100 μM): ≥ 50%
- Plaque reduction by serial dilutions of peptides [1]: dose-dependent
- Inhibitory effect on infection by FHV strain C7301 [5]: no inhibitory effects
- Plaque inhibition, type I FIPV strain Black ([6]; fcwf-4 cells): ≥ 50%
- Inhibition of infection by type I FIPV strain Black [6, 7]: significantly inhibited
